Data published in ChEMBL document CHEMBL4043285 (J Med Chem, 2018).
pIC50: −log10 of the molar value. Activity calls are given as the source filed them. No cut-off for these calls is given here.

Tests used:
[1] = target: T1, Receptor-interacting serine/threonine-protein kinase 1 (Mus musculus) (UniProt Q60855); assay: Inhibition of RIPK1 in mouse L929sA cells transfected with human Fas assessed as inhibition in TNF-induced necroptosis at 3 uM pretreated for 24 hrs followed by TNF and zVAD.fmk addition measured after 3 hrs by Hoechst 33342/propidium iodide staining-based assay relative to control; type: cell-based
T1 sequence (whole entry): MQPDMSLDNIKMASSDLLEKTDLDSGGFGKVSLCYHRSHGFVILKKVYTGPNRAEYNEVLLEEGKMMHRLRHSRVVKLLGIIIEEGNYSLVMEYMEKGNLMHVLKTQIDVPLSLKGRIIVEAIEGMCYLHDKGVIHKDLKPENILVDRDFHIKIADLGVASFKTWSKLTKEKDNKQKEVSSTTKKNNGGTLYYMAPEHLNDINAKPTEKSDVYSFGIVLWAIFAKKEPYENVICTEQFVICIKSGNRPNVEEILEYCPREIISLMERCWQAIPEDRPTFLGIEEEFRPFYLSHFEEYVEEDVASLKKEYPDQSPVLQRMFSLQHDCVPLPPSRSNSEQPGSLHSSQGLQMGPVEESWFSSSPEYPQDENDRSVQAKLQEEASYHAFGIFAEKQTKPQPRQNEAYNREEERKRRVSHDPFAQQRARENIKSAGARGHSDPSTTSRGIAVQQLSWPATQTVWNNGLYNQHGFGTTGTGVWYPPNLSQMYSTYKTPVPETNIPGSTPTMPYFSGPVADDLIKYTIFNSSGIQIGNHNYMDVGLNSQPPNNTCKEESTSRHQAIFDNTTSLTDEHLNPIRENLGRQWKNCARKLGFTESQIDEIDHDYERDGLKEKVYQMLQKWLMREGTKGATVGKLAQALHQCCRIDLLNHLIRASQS

[2] = target: T1, Receptor-interacting serine/threonine-protein kinase 1 (Mus musculus); assay: Inhibition of RIPK1 in mouse L929sA cells transfected with human Fas assessed as inhibition in TNF-induced necroptosis at 3 uM pretreated for 0.5 hrs followed by TNF and zVAD.fmk addition measured after 3 hrs by Hoechst 33342/propidium iodide staining-based assay relative to control; type: cell-based
[3] = target: T2, Receptor-interacting serine/threonine-protein kinase 1 (Homo sapiens, UniProt Q13546); assay: Inhibition of human recombinant RIPK1 after 4 hrs by ADP-Glo assay
T2 sequence (Q13546 whole entry): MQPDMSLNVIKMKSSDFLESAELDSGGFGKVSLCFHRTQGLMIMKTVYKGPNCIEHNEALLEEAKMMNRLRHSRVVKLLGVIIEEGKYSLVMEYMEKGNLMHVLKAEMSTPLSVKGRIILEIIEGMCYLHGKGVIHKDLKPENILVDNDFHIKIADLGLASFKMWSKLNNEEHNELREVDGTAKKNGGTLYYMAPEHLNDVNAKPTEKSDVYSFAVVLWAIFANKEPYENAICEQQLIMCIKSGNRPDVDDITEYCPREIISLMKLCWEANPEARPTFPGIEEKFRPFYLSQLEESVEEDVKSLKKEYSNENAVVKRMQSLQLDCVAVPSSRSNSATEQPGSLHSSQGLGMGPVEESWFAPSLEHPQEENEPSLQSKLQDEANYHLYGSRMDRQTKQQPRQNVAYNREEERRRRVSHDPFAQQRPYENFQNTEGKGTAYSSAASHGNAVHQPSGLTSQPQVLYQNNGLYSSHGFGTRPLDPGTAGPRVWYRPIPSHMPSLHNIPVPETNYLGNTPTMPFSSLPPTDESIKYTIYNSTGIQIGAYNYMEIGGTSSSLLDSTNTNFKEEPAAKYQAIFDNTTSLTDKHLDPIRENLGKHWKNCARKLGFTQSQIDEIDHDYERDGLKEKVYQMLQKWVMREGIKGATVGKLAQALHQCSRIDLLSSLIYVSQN

[4] = Inhibition of Aurk mouse L929sA cells transfected with human Fas assessed as increase in nuclear area after 24 hrs in presence of TNF by Hoechst 33342 staining-based microscopic assay
Method in brief: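 L929sAhFAS cells treated with compound; mean nuclear area is measured and fitted as a sigmoidal dose–response curve.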

Aurora kinase A = target: T3, Aurora kinase A (Homo sapiens, UniProt O14965); assay: Inhibition of human recombinant AurKA after 4 hrs by ADP-Glo assay
T3 sequence (O14965 whole entry): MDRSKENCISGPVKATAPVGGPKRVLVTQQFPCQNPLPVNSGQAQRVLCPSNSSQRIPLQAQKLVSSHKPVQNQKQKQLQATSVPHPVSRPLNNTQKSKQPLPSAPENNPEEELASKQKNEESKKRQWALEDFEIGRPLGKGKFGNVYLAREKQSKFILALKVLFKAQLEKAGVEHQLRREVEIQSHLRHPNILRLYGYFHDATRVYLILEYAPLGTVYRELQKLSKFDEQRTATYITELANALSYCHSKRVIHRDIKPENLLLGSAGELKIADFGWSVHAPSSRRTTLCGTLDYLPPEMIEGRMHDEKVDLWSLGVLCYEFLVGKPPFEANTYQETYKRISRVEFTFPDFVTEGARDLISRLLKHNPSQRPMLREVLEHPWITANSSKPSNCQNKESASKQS

Aurora kinase B = Aurora kinase B (Homo sapiens, UniProt Q96GD4); assay: Inhibition of human recombinant AurKB after 4 hrs by ADP-Glo assay
[5] = Inhibition of Aurk mouse L929sA cells transfected with human Fas assessed as reduction in cell growth after 24 hrs in presence of TNF by Hoechst 33342 staining-based microscopic assay
Method in brief: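 L929sAhFAS cells exposed to compound; total cell number is counted after 24 h. IC50 is fitted from a dose–response curve of cell growth.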

Mus musculus = assay: Protection against TNF-induced hypothermia in TNF-induced SIRS C57BL/6J mouse model at 50 mg/kg administered via oral gavage treated 1.5 hrs prior to TNF challenge by thermometric analysis; type: functional, organism-based
Method in brief: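 Mice were dosed orally by gavage at 50 mg/kg, 1.5 h before challenge with murine TNF (mTNF).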

Aurk (Aurora kinase) [6] = assay: Inhibition of Aurk in mouse L929sA cells transfected with human Fas assessed as reduction in cell growth at 3 uM after 24 hrs in presence of TNF by Hoechst 33342 staining-based microscopic assay relative to control
Aurk (Aurora kinase) [7] = assay: Inhibition of Aurk in mouse L929sA cells transfected with human Fas assessed as increase in nuclear area at 3 uM after 24 hrs in presence of TNF by Hoechst 33342 staining-based microscopic assay relative to control; type: cell-based

Sequence of Aurora kinase B (Q96GD4 whole entry): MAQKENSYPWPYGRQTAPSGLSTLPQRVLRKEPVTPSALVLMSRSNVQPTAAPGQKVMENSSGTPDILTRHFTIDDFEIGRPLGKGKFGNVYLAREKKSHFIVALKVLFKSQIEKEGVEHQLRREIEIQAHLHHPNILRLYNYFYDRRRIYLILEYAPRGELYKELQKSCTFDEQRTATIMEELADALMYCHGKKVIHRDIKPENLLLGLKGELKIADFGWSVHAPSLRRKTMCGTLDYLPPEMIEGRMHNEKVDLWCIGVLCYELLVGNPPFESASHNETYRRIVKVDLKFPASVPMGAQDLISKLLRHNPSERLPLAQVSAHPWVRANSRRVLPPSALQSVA

Row | Structure (SMILES) | pIC50 [3] | pIC50 [4] | pIC50 (Aurora kinase A) | pIC50 (Aurora kinase B) | inhibition at 24 h, 3 µM (Aurk (Aurora kinase) [7]) [%] | inhibition [1] [%] | inhibition [2] [%] | pIC50 [5] | Activity (Mus musculus) | inhibition at 24 h, 3 µM (Aurk (Aurora kinase) [6]) [%]
1 | Cc1cc(Nc2nc(Sc3ccc(NC(=O)C4CCCCC4)cc3)nc(N3CCN(C)CC3)n2)n[nH]1 | 5.61 | 6.40 | 6.68 | 6.64 | – | < 50 | < 50 | 6.48 | – | –
2 | CN1C(=O)NC(Cc2c[nH]c3c(Cl)cccc23)C1=O (configuration not stated) | – | – | < 5.52 | < 5.52 | – | – | – | – | Active | –
3 | Cc1cc(Nc2cc(N3CCOCC3)nc(Nc3ccc(NC(=O)C4CC4)cc3)n2)n[nH]1 | – | < 5.52 | 6.37 | 6.07 | < 50 | – | – | < 5.52 | Active | < 50
4 | Cc1cc(Nc2cc(N3CCCCC3)nc(Nc3ccc(NC(=O)C4CC4)cc3)n2)n[nH]1 | – | < 5.52 | – | 6.02 | < 50 | – | – | < 5.52 | inactive | < 50
5 | Cc1[nH]nc(Nc2nc(Nc3ccc(NC(=O)C4CC4)cc3)nc(N3CCCCC3)n2)c1C | – | < 5.52 | – | – | < 50 | < 50 | < 50 | < 5.52 | – | < 50
6 | Cc1[nH]nc(Nc2nc(Sc3ccc(NC(=O)C4CC4)cc3)nc(N3CCCCC3)n2)c1C | – | < 5.52 | – | – | < 50 | < 50 | < 50 | < 5.52 | – | < 50
7 | Cc1cc(Nc2nc(Nc3ccc(NC(=O)C4CCCCC4)cc3)nc(N3CCN(C)CC3)n2)n[nH]1 | – | < 5.52 | – | – | < 50 | < 50 | < 50 | < 5.52 | – | < 50

Continued, in another order:

Row | pIC50 [3] | pIC50 [4] | pIC50 (Aurora kinase A) | pIC50 (Aurora kinase B) | inhibition at 24 h, 3 µM (Aurk (Aurora kinase) [7]) [%] | Structure (SMILES) | inhibition [1] [%] | inhibition [2] [%] | pIC50 [5] | Activity (Mus musculus) | inhibition at 24 h, 3 µM (Aurk (Aurora kinase) [6]) [%]
8 | 6.75 | < 5.52 | 6.53 | 5.87 | < 50 | Cc1cc(Nc2cc(N3CCN(C)CC3)nc(Nc3ccc(NC(=O)C4CC4)cc3)n2)n[nH]1 | – | – | < 5.52 | Active | < 50
9 | – | < 5.52 | – | – | < 50 | Cc1cc(Nc2nc(Nc3ccc(NC(=O)C4CC4)cc3)nc(N3CCCCC3)n2)n[nH]1 | < 50 | < 50 | < 5.52 | – | < 50
10 | – | < 5.52 | – | – | < 50 | Cc1[nH]nc(Nc2nc(Nc3ccc(NC(=O)C4CCCCC4)cc3)nc(N3CCCCC3)n2)c1C | < 50 | < 50 | < 5.52 | – | < 50
11 | – | < 5.52 | – | – | < 50 | Cc1[nH]nc(Nc2nc(Sc3ccc(NC(=O)C4CC4)cc3)nc(N3CCOCC3)n2)c1C | < 50 | < 50 | < 5.52 | – | < 50
